Test results published in ChEMBL document CHEMBL4732078 (Eur J Med Chem, 2021).
Calls of active or inactive are those of the source. The calls are words filed in the database; no cut-off is given here.

Columns and labels:
[1] = Metabolic stability in cynomolgus monkey hepatocytes assessed as half life; assay type: ADME, cell-based, Macaca fascicularis, Hepatocyte
[2] = test system: SK-BR-3; assay: Antiproliferative activity against human SK-BR-3 cells assessed as reduction in cell viability after 72 hrs by sulforhodamine B assay; assay type: functional, cell-based; details: SK-BR-3, 72 h
Summary of the method: (§1)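 SRB assay. Exponentially growing cells seeded at 3000–5000/well, compounds added serially diluted after 24 h, cultured 72 h. Cells fixed with 10% TCA, stained with SRB, dye dissolved in 10 mM Tris-HCl, absorbance read at 560 nm. Inhibition = (ODcontrol − ODtreated)/ODcontrol × 100%. IC50 is the mean of at least three independent tests.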

[3] = Metabolic stability in human hepatocytes assessed as intrinsic clearance; assay type: ADME, cell-based, Hepatocyte; details: read-out: CLH
[4] = Metabolic stability in cynomolgus monkey hepatocytes assessed as intrinsic clearance; assay type: ADME, cell-based, Macaca fascicularis, Hepatocyte; details: read-out: CLH
[5] = target: Voltage-gated inwardly rectifying potassium channel KCNH2 (Homo sapiens, UniProt Q12809); assay: Inhibition of human ERG expressed in CHO cells at holding potential of -80 mV by patch clamp assay; assay type: cell-based
Summary of the method: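 Patch clamp on CHO cells stably expressing hERG, at room temperature. External solution (mM): 145 NaCl, 5 KCl, 2 CaCl2, 1 MgCl2, 10 HEPES, 10 glucose, pH 7.4. Pipette solution: 140 KCl, 1 MgCl2, 0.1 CaCl2, 5 EGTA, 10 HEPES, pH 7.3. Pipettes 3–5 MΩ; peak hERG current amplitude measured.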

[6] = target: Phosphatidylinositol 4,5-bisphosphate 3-kinase catalytic subunit gamma isoform (Homo sapiens) (UniProt P48736); assay: Inhibition of PI3Kgamma (unknown origin) transfected in human Rh30 cells assessed as reduction in AKT phosphorylation at Thr308 residue at 10XIC50 by western blot analysis; assay type: cell-based
Summary of the method: (§2)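 Rh30 cells ectopically expressing membrane-anchored, N-terminally myristoylated, constitutively active p110α, β, γ or δ. Akt phosphorylation assessed by Western blot; lysates made in RIPA buffer, equal protein heated at 95 °C for 10 min in SDS loading buffer.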

[7] = test system: Mus musculus; assay: In vivo inhibition of PI3Kalpha in BALB/cA nude mouse xenografted with human SK-OV-3 cells assessed as reduction in AKT phosphorylation at Ser473 residue in tumor at 5 mg/kg, po measured after 2 hrs by Western blot analysis; assay type: functional, organism-based
Summary of the method: (§3)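 Nude mice carrying SKOV-3 xenografts of 200 mm³ got a single oral 5 mg/kg dose. Tumors were collected at 0, 2, 4 or 8 h, homogenized, and pAkt S473 probed by Western blot.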

[8] = test system: LoVo; assay: Antiproliferative activity against human LoVo cells assessed as reduction in cell viability after 72 hrs by sulforhodamine B assay; assay type: functional, cell-based; summary of the method: as §1
[9] = test system: Mus musculus; assay: In vivo inhibition of PI3Kalpha in BALB/cA nude mouse xenografted with human SK-OV-3 cells assessed as reduction in AKT phosphorylation at Ser473 residue in tumor at 5 mg/kg, po measured after 4 to 8 hrs by Western blot analysis; assay type: functional, organism-based; details: time 4-8 hrs; summary of the method: as §3
[10] = organism: Homo sapiens; assay: Selectivity index, ratio of IC50 for human PI3K p110beta/p85alpha to IC50 for human PI3Kalpha by HTRF assay
Summary of the method: (§4)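 The PI3K isoforms were assayed with an HTRF kit. Each enzyme was incubated in assay buffer containing 10 μM PIP2, and the reaction was started with ATP and run 30 min at room temperature. Stop solution and detection mix were then added and light emission was read. IC50 values were averages of at least 3 separate determinations, and each index is the ratio of IC50 values.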

[11] = test system: T47D; assay: Antiproliferative activity against human T47D cells assessed as reduction in cell viability after 72 hrs by sulforhodamine B assay; assay type: functional, cell-based; summary of the method: as §1
[12] = test system: RAF proto-oncogene serine/threonine-protein kinase (Homo sapiens), P04049 [Y340D,Y341D]; assay: Inhibition of human recombinant c-Raf Y340D/Y341D mutant (306 to end residues) using inactive MEK1 as substrate at 10 uM incubated for 40 mins in presence of [gamma33P-ATP] by radiometric scintillation counting analysis
[13] = Inhibition of human PI3Kgamma R459Q mutant using PIP2 as substrate in presence of ATP measured after 30 mins by HTRF assay
[14] = target: T1, Phosphatidylinositol 4,5-bisphosphate 3-kinase catalytic subunit alpha isoform (Homo sapiens, UniProt P42336); assay: Inhibition of PI3Kalpha in human U87MG cells assessed as reduction in rhIGF1-stimulated AKT phosphorylation at Thr308 treated for 1 hr followed by incubation with IGF1 for 10 mins by western blot analysis; assay type: cell-based; details: U-87 MG, dose 0.01-1 µM, time 70.0 min
Summary of the method: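 U87MG or Rh30 cells held 24 h in serum-free medium, exposed to compound for 1 h, then stimulated with 50 ng/ml IGF-I for 10 min. Lysates blotted for Akt, pAkt T308 and pAkt S473.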

[15] = target: T1, Phosphatidylinositol 4,5-bisphosphate 3-kinase catalytic subunit alpha isoform; assay: Inhibition of human PI3Kalpha using PIP2 as substrate in presence of ATP measured after 30 mins by HTRF assay
Summary of the method: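 HTRF kit assay. Enzyme incubated with 10 μM PIP2; reaction started by adding ATP and run 30 min at room temperature, then stop solution and detection mix added and luminescence read. Compounds kept as 10 mM DMSO stocks.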

[16] = organism: Homo sapiens; assay: Selectivity index, ratio of IC50 for human PI3K p110delta/p85alpha to IC50 for human PI3Kalpha by HTRF assay; summary of the method: as §4
[17] = target: Phosphatidylinositol 4,5-bisphosphate 3-kinase catalytic subunit gamma isoform (Homo sapiens) (UniProt P48736); assay: Inhibition of PI3Kgamma (unknown origin) transfected in human Rh30 cells assessed as reduction in AKT phosphorylation at Ser473 residue at 10XIC50 by western blot analysis; assay type: cell-based; summary of the method: as §2
[18] = Metabolic stability in human hepatocytes assessed as half life; assay type: ADME, cell-based, Hepatocyte
[19] = organism: Homo sapiens; assay: Selectivity index, ratio of IC50 for human PI3Kgamma R459Q mutant to IC50 for human PI3Kalpha by HTRF assay; summary of the method: as §4
[20] = Metabolic stability in mouse hepatocytes assessed as intrinsic clearance; assay type: ADME, cell-based, Hepatocyte; details: read-out: CLH
[21] = Inhibition of human PI3K p110alpha E545K mutant/p85alpha using PIP2 as substrate incubated for 30 mins in presence of ATP by HTRF assay
[22] = Cmax in rat at 10 mg/kg, po; assay type: ADME, organism-based; design: route oral, dose 10 mg/kg; details: in vivo
Summary of the method: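 Male rats given 10 mg/kg p.o.; Cmax and terminal half-life taken from the plasma concentration–time profile.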

[23] = Toxicity in 6 hrs fasted BALB/cA nude mouse xenografted with human SK-OV-3 cells assessed as blood glucose tolerance at 5 to 20 mg/kg, po administered once a day for 18 days and measured upto 2 hrs post-last dose by oral glucose tolerance test; assay type: organism-based; details: in vivo, 432 h, dose 5-20 mg/kg/day, time 18 day
Summary of the method: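 Female BALB/cA nude mice, 4–5 weeks old, carried s.c. SKOV-3 xenograft fragments. They were dosed orally once daily for 18 days with vehicle or compound, then fasted 6 h and given glucose orally at 2 g/kg. Blood was sampled at set times up to 2 h, and glucose was measured with a blood glucose meter.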

[24] = target: Phosphatidylinositol 4,5-bisphosphate 3-kinase catalytic subunit beta isoform (Homo sapiens) (UniProt P42338); assay: Inhibition of PI3Kbeta (unknown origin) transfected in human Rh30 cells assessed as reduction in AKT phosphorylation at Thr308 residue at 10XIC50 by western blot analysis; assay type: cell-based; summary of the method: as §2
Chain of Phosphatidylinositol 4,5-bisphosphate 3-kinase catalytic subunit beta isoform (Homo sapiens) (P42338 whole entry, looked up, canonical isoform): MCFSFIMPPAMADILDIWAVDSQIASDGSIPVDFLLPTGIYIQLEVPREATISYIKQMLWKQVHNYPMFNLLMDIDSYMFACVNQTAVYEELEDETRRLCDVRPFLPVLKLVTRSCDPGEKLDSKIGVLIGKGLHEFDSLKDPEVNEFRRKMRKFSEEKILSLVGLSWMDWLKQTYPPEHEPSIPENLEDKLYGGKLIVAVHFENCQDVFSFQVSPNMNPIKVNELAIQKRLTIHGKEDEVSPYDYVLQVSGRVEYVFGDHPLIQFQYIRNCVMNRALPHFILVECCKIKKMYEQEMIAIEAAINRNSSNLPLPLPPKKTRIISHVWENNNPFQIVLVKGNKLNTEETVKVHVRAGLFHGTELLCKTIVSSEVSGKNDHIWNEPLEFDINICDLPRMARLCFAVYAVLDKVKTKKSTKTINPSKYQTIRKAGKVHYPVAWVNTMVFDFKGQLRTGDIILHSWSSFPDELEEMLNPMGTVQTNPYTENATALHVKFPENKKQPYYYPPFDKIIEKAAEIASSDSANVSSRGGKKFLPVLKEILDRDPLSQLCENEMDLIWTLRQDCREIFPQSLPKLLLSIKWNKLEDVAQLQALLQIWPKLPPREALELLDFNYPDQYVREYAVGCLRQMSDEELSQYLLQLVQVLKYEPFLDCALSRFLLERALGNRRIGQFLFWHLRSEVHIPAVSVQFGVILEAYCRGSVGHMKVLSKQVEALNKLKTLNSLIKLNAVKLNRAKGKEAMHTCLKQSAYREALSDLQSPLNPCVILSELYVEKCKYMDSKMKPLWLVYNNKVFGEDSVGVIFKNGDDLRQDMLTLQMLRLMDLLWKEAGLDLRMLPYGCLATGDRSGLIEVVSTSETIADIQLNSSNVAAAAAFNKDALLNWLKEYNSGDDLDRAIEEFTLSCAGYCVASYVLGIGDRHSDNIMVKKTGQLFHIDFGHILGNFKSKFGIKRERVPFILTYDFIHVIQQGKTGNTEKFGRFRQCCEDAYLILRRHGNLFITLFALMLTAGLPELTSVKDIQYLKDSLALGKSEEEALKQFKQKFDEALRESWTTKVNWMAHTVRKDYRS

T1 sequence (P42336 whole entry, canonical isoform): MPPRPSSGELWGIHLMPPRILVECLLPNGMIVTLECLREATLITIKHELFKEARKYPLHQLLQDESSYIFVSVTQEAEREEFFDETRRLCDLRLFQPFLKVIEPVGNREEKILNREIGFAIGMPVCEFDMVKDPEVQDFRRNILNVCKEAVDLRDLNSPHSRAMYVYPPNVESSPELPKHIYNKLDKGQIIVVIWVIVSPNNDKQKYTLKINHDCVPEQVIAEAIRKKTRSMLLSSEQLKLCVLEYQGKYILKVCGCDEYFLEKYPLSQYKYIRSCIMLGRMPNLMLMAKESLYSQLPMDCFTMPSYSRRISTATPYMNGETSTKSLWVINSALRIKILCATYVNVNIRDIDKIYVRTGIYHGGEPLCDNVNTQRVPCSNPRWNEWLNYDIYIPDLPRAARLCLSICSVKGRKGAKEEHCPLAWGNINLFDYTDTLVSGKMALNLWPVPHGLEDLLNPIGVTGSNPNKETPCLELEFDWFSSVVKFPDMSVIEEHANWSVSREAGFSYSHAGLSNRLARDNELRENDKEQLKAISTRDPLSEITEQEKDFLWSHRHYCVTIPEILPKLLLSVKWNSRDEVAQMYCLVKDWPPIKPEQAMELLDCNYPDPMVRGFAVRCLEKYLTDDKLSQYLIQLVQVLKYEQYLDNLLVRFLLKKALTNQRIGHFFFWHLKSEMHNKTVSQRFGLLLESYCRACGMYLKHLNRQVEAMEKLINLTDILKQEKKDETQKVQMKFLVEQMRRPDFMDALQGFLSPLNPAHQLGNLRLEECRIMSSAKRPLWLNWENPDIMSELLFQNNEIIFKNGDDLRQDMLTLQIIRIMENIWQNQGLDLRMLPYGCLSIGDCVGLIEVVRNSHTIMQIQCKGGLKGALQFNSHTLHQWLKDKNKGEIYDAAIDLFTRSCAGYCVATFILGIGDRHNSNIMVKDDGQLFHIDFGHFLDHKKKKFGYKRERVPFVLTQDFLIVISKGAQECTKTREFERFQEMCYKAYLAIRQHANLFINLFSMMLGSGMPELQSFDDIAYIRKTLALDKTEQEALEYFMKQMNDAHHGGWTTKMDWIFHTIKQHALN
Chain of Phosphatidylinositol 4,5-bisphosphate 3-kinase catalytic subunit gamma isoform (Homo sapiens) (P48736 whole entry, looked up, canonical isoform): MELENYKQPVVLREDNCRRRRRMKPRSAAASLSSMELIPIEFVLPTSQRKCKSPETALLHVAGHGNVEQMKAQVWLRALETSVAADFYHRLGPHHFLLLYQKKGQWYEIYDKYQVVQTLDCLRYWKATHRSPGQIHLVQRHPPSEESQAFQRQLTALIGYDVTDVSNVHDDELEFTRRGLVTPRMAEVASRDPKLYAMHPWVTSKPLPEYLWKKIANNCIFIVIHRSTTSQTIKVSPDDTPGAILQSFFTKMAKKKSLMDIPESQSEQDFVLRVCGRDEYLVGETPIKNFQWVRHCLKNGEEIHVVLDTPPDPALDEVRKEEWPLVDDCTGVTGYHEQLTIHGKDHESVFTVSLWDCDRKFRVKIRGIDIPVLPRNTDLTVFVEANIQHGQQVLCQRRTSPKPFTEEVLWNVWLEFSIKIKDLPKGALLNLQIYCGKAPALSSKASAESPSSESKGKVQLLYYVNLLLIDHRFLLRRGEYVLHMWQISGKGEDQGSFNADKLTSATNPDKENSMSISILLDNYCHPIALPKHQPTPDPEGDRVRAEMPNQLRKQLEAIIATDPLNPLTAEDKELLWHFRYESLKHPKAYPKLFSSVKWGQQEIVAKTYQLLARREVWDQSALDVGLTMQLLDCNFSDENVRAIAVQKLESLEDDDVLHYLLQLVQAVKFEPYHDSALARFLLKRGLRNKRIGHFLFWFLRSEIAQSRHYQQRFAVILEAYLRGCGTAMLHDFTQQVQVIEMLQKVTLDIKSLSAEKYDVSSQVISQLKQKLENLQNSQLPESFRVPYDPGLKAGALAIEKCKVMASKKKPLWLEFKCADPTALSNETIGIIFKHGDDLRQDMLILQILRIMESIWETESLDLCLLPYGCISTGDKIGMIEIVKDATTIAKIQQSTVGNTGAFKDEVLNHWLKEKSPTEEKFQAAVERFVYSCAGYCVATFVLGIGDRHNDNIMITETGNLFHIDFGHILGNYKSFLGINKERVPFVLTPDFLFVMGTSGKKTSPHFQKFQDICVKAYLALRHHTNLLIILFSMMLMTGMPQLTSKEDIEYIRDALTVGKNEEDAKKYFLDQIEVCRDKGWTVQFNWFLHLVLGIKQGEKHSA
Chain of RAF proto-oncogene serine/threonine-protein kinase (Homo sapiens), P04049 [Y340D,Y341D] (P04049 whole entry Y340D/Y341D): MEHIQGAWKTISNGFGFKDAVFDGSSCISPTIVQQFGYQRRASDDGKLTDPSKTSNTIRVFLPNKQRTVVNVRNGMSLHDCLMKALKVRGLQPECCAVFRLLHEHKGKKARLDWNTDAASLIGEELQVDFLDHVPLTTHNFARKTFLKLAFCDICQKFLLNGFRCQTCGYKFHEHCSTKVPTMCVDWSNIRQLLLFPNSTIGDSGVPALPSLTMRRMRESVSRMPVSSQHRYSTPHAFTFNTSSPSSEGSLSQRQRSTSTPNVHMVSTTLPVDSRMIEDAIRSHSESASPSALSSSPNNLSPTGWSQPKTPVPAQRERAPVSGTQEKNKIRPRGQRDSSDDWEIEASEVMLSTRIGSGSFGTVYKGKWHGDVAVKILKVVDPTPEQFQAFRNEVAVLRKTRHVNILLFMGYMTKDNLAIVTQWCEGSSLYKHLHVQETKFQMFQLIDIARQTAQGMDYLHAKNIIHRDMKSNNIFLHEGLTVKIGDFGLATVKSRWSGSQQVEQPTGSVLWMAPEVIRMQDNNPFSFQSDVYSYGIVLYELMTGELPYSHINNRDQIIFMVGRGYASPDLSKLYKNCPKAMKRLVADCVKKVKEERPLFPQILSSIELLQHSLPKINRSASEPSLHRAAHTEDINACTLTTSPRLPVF
Chain of Voltage-gated inwardly rectifying potassium channel KCNH2 (Q12809 whole entry): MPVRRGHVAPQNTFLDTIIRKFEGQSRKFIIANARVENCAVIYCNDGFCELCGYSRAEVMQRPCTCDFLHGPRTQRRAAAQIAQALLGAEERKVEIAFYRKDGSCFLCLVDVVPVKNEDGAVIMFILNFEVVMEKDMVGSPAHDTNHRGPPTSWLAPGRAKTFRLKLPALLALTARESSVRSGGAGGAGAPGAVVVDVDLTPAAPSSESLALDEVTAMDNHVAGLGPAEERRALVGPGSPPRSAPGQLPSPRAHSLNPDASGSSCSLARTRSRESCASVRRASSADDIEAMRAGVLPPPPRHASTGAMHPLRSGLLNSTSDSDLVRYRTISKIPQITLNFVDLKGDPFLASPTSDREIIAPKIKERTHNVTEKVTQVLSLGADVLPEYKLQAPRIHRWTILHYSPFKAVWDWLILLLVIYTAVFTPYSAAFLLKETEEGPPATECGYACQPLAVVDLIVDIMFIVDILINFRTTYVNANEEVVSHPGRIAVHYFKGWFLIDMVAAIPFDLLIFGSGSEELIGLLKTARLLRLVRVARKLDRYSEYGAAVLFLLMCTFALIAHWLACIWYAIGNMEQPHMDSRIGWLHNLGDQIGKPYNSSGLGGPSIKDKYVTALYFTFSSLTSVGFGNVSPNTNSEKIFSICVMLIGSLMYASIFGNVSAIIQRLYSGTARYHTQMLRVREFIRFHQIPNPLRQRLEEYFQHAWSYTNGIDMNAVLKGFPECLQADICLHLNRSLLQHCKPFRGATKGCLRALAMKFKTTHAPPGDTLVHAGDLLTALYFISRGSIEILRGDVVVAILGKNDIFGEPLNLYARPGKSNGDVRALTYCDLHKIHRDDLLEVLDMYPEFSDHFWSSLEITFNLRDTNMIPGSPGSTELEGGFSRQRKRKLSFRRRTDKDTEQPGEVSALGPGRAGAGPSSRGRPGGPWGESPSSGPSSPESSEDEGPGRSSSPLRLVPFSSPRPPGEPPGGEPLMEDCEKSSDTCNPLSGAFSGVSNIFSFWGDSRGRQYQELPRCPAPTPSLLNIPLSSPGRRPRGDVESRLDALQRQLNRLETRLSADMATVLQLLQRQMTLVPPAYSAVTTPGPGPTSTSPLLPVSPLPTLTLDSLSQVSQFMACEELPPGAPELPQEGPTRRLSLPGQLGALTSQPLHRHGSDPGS

In the case of `COC(=O)Nc1cc(C(F)(F)F)c(-c2nc(N3CCOCC3)c3cc(CN4CCN(S(C)(=O)=O)CC4)cn3n2)cn1` [RISOVALISIB], the half-life [1] is reported as 0.717 h, the IC50 [2] is reported as < 1000 nM and the CLint scaled [3] is reported as 3.05 mL/min/kg. The CLint scaled [4] was 29 mL/min/kg, the IC50 [5] was > 40000 nM and the inhibition [6] was “Active”. For the same compound, the inhibition [7] was “Active”, the IC50 [8] was < 1000 nM and the inhibition [9] was “inactive”. For the same compound, the Ratio IC50 [10] was 101, the IC50 [11] was < 1000 nM and the inhibition [12] was > 50%. For the same compound, the IC50 [13] was 225 nM, the inhibition [14] was “Dose-dependent effect” and the IC50 [15] was 5.9 nM. The Ratio IC50 [16] was 13, the inhibition [17] was “Active” and the half-life [18] was 6.79 h. The Ratio IC50 [19] was 38, the CLint scaled [20] was 21.6 mL/min/kg and the IC50 [21] was 17.1 nM. For the same compound, the Cmax [22] was 832 ng/mL, the Activity [23] was “Non-Toxic” and the inhibition [24] was “Active”.
